Only some compounds are listed: those with a hit (about 3.1% of all), similar ones and a draw of the others.
OX1R antag-1 = OX1R (human) antagonism. OX1R-expressing cells, FRET antagonist read-out. inhibition, % at 6.6 µM. 330,000 tested, 1.8% active. AID 485270; in the data active = inhibition mostly above about 38%, no sharp cut-off; inactive = mostly below about 40%;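 also: 0% = agonist challenge alone and 100% = reference antagonist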
Target sequence (O43613 whole entry, looked up): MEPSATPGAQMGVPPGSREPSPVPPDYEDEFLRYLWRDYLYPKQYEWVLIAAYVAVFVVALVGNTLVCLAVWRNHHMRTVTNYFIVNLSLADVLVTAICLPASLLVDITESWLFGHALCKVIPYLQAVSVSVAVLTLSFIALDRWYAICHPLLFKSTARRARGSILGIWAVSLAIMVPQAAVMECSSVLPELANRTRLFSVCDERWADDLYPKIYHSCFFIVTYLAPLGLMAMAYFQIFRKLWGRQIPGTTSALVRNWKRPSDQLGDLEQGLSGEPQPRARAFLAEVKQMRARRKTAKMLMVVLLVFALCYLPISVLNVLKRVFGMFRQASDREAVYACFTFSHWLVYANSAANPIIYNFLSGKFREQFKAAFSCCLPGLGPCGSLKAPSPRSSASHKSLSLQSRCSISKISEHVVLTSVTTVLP
OX1R antag-2 = human HCRTR1 antagonism | CHO/OX1R cells, Fluo-8 calcium fluorescence, orexin A | 330,000 tested, 0.43% active | inhibition, % at 5 µM | O43613;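 active = inhibition above its plate's threshold, mean inhibition of all tested compounds on the plate plus 3 SD, cut at about 37% in these data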;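 also: 0% = orexin A challenge wells and 100% = SB-334867-A antagonist wells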
CHO parental Ca = counter-screen for OX1R antagonists: effect in parental CHO cells. parental CHO-K1, ATP-induced calcium, Fluo-8 fluorescence. inhibition, % at 5.6 µM. 330,000 tested, 0.63% active. AID 463079;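 active = inhibition above that plate's mean sample inhibition plus 3 SD, cut at about 26% in these data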;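 also: 0% = ATP-challenged DMSO wells and 100% = DMSO wells without ATP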
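test system = CHO parental line | reagent = ATP stimulus | measured by = intracellular calcium via Fluo-8 no-wash fluorescent dye | control set = ATP and no-ATP DMSO wells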
GPR7 antagonist = antagonists of human GPR7 (neuropeptides B/W receptor 1); P48145; GPR7-expressing cells, fluorescence antagonist assay; inhibition, % at 4.4 µM; 290,000 tested, 1.1% active; in the data active = inhibition above about 16%, passing the limit was not always enough;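 also: cells stimulated with the agonist NPW; 0% = agonist with vehicle and 100% = vehicle without agonist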
GalR3 antag = human GalR3 antagonism. O60755. HEK293 GalR3-CNG cAMP membrane potential fluorescence; galR3 body fused to GalR1 C-terminus. inhibition, % at 3 µM. 360,000 tested, 0.44% active;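 active = inhibition above the screen-wide average plus 3 SD, cut at about 13% in these data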;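 also: forskolin and galanin both at EC90 stimulate the cells; cAMP rise reported by CNG channel membrane potential dye signal; 0% = forskolin plus galanin with DMSO and 100% = forskolin alone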
Active calls of the source: *; x = no result given.

SMILES | OX1R antag-1 | OX1R antag-2 | CHO parental Ca | GPR7 antagonist | GalR3 antag
O=C1N/C(=N\S(=O)(=O)c2ccccc2)S/C1=C\c1cc([N+](=O)[O-])ccc1O | 15 | 59* | 46* | 16 | -8
CCN(CC)c1ccc2c(-c3ccc(S(=O)(=O)O)cc3S(=O)(=O)[O-])c3ccc(=[N+](CC)CC)cc-3oc2c1 | -38 | 93* | 75* | 70* | x
COC(=O)Cn1cc(C(=O)OC)c2ccccc21 | 19 | -10 | -11 | 21* | -2
CCc1ccc(OCC(=O)NNC(=O)c2cc3ccccc3o2)cc1 | 9 | -1 | 53* | -17 | -3
O=C(Nc1cccc(Cl)c1N1CCCC1)c1ccc([N+](=O)[O-])o1 | 3 | -10 | -26 | -12 | -3
O=C(NCCc1cn2ccccc2n1)c1cc(COc2ccc3ncccc3c2)on1 | 65* | 47* | 47* | -8 | -2
CCC(=O)N1CCN(c2ccc(Cl)cc2NC(=O)Cc2ccccc2)CC1 | 5 | -19 | -27 | 17* | 1
O=C(Nc1ccc(F)c(Cl)c1)Nc1csc2ccccc12 | 67* | 50* | 40* | -6 | -4
O=C(N/N=C/c1cccc([N+](=O)[O-])c1)c1cccc2cc[nH]c12 | 20 | 11 | 10 | 5 | 0
COC(=O)N1C[C@H](Oc2ncccn2)[C@H]2C[C@@H]1c1ccccc1O2 | x | x | x | x | -1
CCn1cc(C(=O)N2CCN(c3ccc([N+](=O)[O-])cc3)CC2)c(=O)c2ccc(C)nc21 | 45* | -34 | 4 | -14 | -2
O=C(Nc1ccc([N+](=O)[O-])cc1)Nc1ccc(Cl)cc1F | 40 | 48* | 43* | 9 | -1
O=C(CCC(=O)N1CCOc2ccccc21)NCCCN1CCN(Cc2ccccc2)CC1 | 6 | -7 | -20 | 21* | x
CCOC(=O)c1cnc2c([N+](=O)[O-])cnn2c1C | 21 | 0 | -2 | -4 | -9
COc1ccc(S(=O)(=O)N2CCN(C(=O)c3ccc(=O)[nH]n3)CC2)cc1OC | x | x | x | x | -4
CC(=O)Nc1ccc(-c2ccnc3c2CC(C)(C(=O)Nc2ccc(C(C)C)cc2)O3)cc1 (stereo not given) | x | x | x | x | -5
CCS(=O)(=O)c1ccc(O)c(NC(=O)c2cc(-c3ccccn3)nc3ccccc23)c1 | -1 | -9 | -5 | x | -1
COc1ccc(CCC(=O)Nc2ccc3c(c2)OCCO3)cc1 | 14 | 18 | 35* | 3 | -3
CCCCn1c(N)c(N(CC(C)C)C(=O)c2c(CC)noc2C)c(=O)[nH]c1=O | 3 | -3 | 16 | x | -1
CC1Sc2ccc(S(=O)(=O)CCC(=O)N3CCN(c4cccc(Cl)c4)CC3)cc2NC1=O (stereo not given) | 14 | 13 | 34* | 17 | -8
COc1ccc(/C=N/OCC(=O)OCC(=O)N(C)c2ccccc2)cc1 | 9 | -9 | -5 | x | 3
O=C(CSc1ccc(-c2cccs2)nn1)NCc1ccccc1Cl | 70* | -13 | -18 | -11 | x
CC(C)c1ccc(NC(=O)[C@H](NC(=O)[C@@H]2Cc3ccccc3CN2)c2ccccc2)cc1 | 15 | -22 | -23 | -8 | -2
COc1cccc(/C=C2\SC(=S)N(NS(=O)(=O)c3ccccc3)C2=O)c1OC | 50* | -14 | -13 | -17 | -11
N=c1c(C(=O)NCc2ccco2)cc2c(=O)n3ccccc3nc2n1C1CCCC1 | 54* | -18 | -6 | -14 | -8
SMILES | OX1R antag-1 | OX1R antag-2 | CHO parental Ca | GPR7 antagonist | GalR3 antag
CCCC(c1nnnn1Cc1ccco1)N1CCN(c2ccccc2)CC1 (stereo not given) | 26 | -12 | -16 | 8 | 2
Cc1ccccc1S(=O)(=O)N1[C@@H](c2ccccc2)C(C(=O)O)=CC[C@H]1c1ccc(Cl)cc1 | 76* | 7 | -20 | x | -5
CC(C)CNc1cccc2c1S(=O)(=O)N[C@@H](CC(C)C)CO2 | x | x | x | x | 0
CC(C)NC[C@H](O)c1ccc(O)c(O)c1 | 16 | -2 | -6 | x | -7
O=C(CSc1ccc(Br)cc1)NC1CCCCCC1 | 4 | -12 | -14 | x | -7
Cc1ccc(S(=O)(=O)N2CCOCC2)cc1C(=O)NCc1ccccc1CN1CCCC1 | 4 | -24 | -3 | x | 2
O=C(C(=O)N1CCC(CNS(=O)(=O)c2ccccc2OC(F)(F)F)CC1)c1cc2ccccc2o1 | x | x | x | x | -8
COc1ccc([C@H]2CC(=O)C=C(c3ccc(C)c([N+](=O)[O-])c3)C2)cc1 | 10 | -15 | -22 | x | -2
c1ccc(CSc2nnc(-c3cccs3)n2Cc2ccco2)cc1 | 29 | -18 | -6 | 8 | -5
COc1cc(OC)c(OC)cc1/C=C1\CC(C)C/C(=C\c2cc(OC)c(OC)cc2OC)C1=O (stereo not given) | 9 | -3 | -7 | -9 | -9

Compound activity from PubChem BioAssay.
